ChEMBL document CHEMBL1134346, “Labeling and evaluation of N-[11C]methylated quinoline-2-carboxamides as potential radioligands for visualization of peripheral benzodiazepine receptors” (J Med Chem, 2001)

Legend:
Rattus norvegicus [1] = organism: Rattus norvegicus; test: Tissue (cortex) distribution in Albino male CD rats after 15 minutes expressed as percent of injected dose per gram of organ.; type: ADME, organism-based; conditions: in vivo, 0.25 h
How it was run: (§1)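 Radioligand given in saline into tail vein of male albino CD rats (225-250 g); 100-200 µCi per animal, 1-2 Ci/µmol at injection depending on radioligand. Three rats per time point were decapitated under light ether anaesthesia. Blood, plasma, brain regions and washed organs were weighed and gamma-counted. Uptake is %I.D./g tissue, mean ± SD.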

Rattus norvegicus [2] = organism: Rattus norvegicus; test: Tissue (pituitary) distribution in Albino male CD rats after 30 minutes expressed as percent of injected dose per gram of organ.; type: ADME, organism-based, Pituitary gland; conditions: in vivo, 0.5 h
How it was run: (§2)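 Male albino CD rats (225-250 g) received the 11C-labelled radioligand in saline by tail-vein injection. Three rats per time point were decapitated under light ether anaesthesia at 5, 15, 30, 60 or 90 min. Blood was collected heparinized and plasma separated by centrifugation. The pituitary was dissected from the brain. Lung, liver (three-lobe pieces) and right deltoid muscle were sampled, washed in cold saline, gamma-counted and weighed. Results are %I.D./g.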

Rattus norvegicus [3] = organism: Rattus norvegicus; test: Tissue (lung) distribution in Albino male CD rats after 15 minutes expressed as percent of injected dose per gram of organ.; type: ADME, organism-based; conditions: in vivo, 0.25 h; how it was run: as §2
[4] = target: Translocator protein (Rattus norvegicus) (UniProt P16257); test: Tissue (muscle) concentration of radioactivity at 30 min post-injection into Albino male CD rats after pretreatment with cold PK 11195.; type: functional
How it was run: (§3)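 Blocking study in male albino CD rats, five per group. Immediately before the 11C radioligand (in saline, i.v. tail vein), rats received 30 µL tail-vein PK 11195 (5 mg/kg; 1.4-1.6 mg) in DMSO:EtOH 1:1, or vehicle. Rats were decapitated at 30 min. Tissues were dissected, washed, gamma-counted and weighed as in the biodistribution study. Results are %I.D./g.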

Rattus norvegicus [5] = organism: Rattus norvegicus; test: Tissue (pituitary) distribution in Albino male CD rats after 15 minutes expressed as percent of injected dose per gram of organ.; type: ADME, organism-based, Pituitary gland; conditions: in vivo, 0.25 h; how it was run: as §2
Rattus norvegicus [6] = organism: Rattus norvegicus; test: Tissue (cortex) distribution in Albino male CD rats after 30 minutes expressed as percent of injected dose per gram of organ.; type: ADME, organism-based; conditions: in vivo, 0.5 h; how it was run: as §1
[7] = target: Translocator protein (Rattus norvegicus) (UniProt P16257); test: Tissue (cortex) concentration of radioactivity at 30 min post-injection into Albino male CD rats after pretreatment with cold PK 11195.; type: functional
How it was run: (§4)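 Separate groups of five rats received tail-vein PK 11195 (1.4-1.6 mg; 5 mg/kg) in 30 µL DMSO:EtOH 1:1, or vehicle alone, immediately before iv radioligand (90-170 µCi in saline, 0.9-1 Ci/µmol). Rats were decapitated at 30 min and tissues gamma-counted; values are %I.D./g.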

Rattus norvegicus [8] = organism: Rattus norvegicus; test: Tissue (kidney) distribution in Albino male CD rats after 5 minutes expressed as percent of injected dose per gram of organ.; type: ADME, organism-based; conditions: in vivo; how it was run: as §1
Rattus norvegicus [9] = organism: Rattus norvegicus; test: Tissue (lung) concentration of radioactivity at 30 min post-injection into Albino male CD rats with vehicle.; type: ADME, organism-based; conditions: in vivo, 0.5 h; how it was run: as §3
Rattus norvegicus [10] = organism: Rattus norvegicus; test: Tissue (adrenal gland) distribution in Albino male CD rats after 30 minutes expressed as percent of injected dose per gram of organ.; type: ADME, organism-based; conditions: in vivo, 0.5 h; how it was run: as §1
[11] = target: Translocator protein (Rattus norvegicus) (UniProt P16257); test: Tissue (adrenal gland) concentration of radioactivity at 30 min post-injection into Albino male CD rats after pretreatment with cold PK 11195.; type: functional, tissue-based; how it was run: as §4
Rattus norvegicus [12] = organism: Rattus norvegicus; test: Tissue (spleen) distribution in Albino male CD rats after 60 minutes expressed as percent of injected dose per gram of organ.; type: ADME, organism-based; conditions: in vivo, 1 h
Rattus norvegicus [13] = organism: Rattus norvegicus; test: Tissue (muscle) concentration of radioactivity at 30 min post-injection into Albino male CD rats with vehicle.; type: ADME, organism-based; conditions: in vivo, 0.5 h; how it was run: as §3
Rattus norvegicus [14] = organism: Rattus norvegicus; test: Tissue (testicle) distribution in Albino male CD rats after 15 minutes expressed as percent of injected dose per gram of organ.; type: ADME, organism-based; conditions: in vivo, 0.25 h; how it was run: as §2
Rattus norvegicus [15] = organism: Rattus norvegicus; test: Tissue (pituitary) distribution in Albino male CD rats after 90 minutes expressed as percent of injected dose per gram of organ.; type: ADME, organism-based, Pituitary gland; conditions: in vivo, 1.5 h; how it was run: as §2
Rattus norvegicus [16] = organism: Rattus norvegicus; test: Tissue (adrenal gland) distribution in Albino male CD rats after 60 minutes expressed as percent of injected dose per gram of organ.; type: ADME, organism-based; conditions: in vivo, 1 h; how it was run: as §1
Rattus norvegicus [17] = organism: Rattus norvegicus; test: Tissue (muscle) distribution in Albino male CD rats after 30 minutes expressed as percent of injected dose per gram of organ.; type: ADME, organism-based; conditions: in vivo, 0.5 h; how it was run: as §2
Rattus norvegicus [18] = organism: Rattus norvegicus; test: Tissue (spleen) distribution in Albino male CD rats after 30 minutes expressed as percent of injected dose per gram of organ.; type: ADME, organism-based; conditions: in vivo, 0.5 h; how it was run: as §2
Rattus norvegicus [19] = organism: Rattus norvegicus; test: Tissue (blood) distribution in Albino male CD rats after 15 minutes expressed as percent of injected dose per gram of organ.; type: ADME, organism-based; conditions: in vivo, 0.25 h; how it was run: as §1
[20] = target: Translocator protein (Rattus norvegicus) (UniProt P16257); test: Tissue (kidney) concentration of radioactivity at 30 min post-injection into Albino male CD rats after pretreatment with cold PK 11195.; type: functional, tissue-based; how it was run: as §4
Rattus norvegicus [21] = organism: Rattus norvegicus; test: Tissue (lung) distribution in Albino male CD rats after 5 minutes expressed as percent of injected dose per gram of organ.; type: ADME, organism-based; conditions: in vivo; how it was run: as §2
[22] = target: Translocator protein (Rattus norvegicus) (UniProt P16257); test: Tissue (pituitary) concentration of radioactivity at 30 min post-injection into Albino male CD rats after pretreatment with cold PK 11195.; type: functional, tissue-based; conditions: Pituitary gland; how it was run: as §3
Rattus norvegicus [23] = organism: Rattus norvegicus; test: Tissue (heart) distribution in Albino male CD rats after 15 minutes expressed as percent of injected dose per gram of organ.; type: ADME, organism-based; conditions: in vivo, 0.25 h; how it was run: as §1
Rattus norvegicus [24] = organism: Rattus norvegicus; test: Tissue (lung) distribution in Albino male CD rats after 30 minutes expressed as percent of injected dose per gram of organ.; type: ADME, organism-based; conditions: in vivo, 0.5 h; how it was run: as §2
Rattus norvegicus [25] = organism: Rattus norvegicus; test: Tissue (kidney) distribution in Albino male CD rats after 15 minutes expressed as percent of injected dose per gram of organ.; type: ADME, organism-based; conditions: in vivo, 0.25 h; how it was run: as §1
Rattus norvegicus [26] = organism: Rattus norvegicus; test: Tissue (plasma) distribution in Albino male CD rats after 60 minutes expressed as percent of injected dose per gram of organ.; type: ADME, organism-based; conditions: in vivo, 1 h; how it was run: as §2
[27] = target: Translocator protein (Rattus norvegicus) (UniProt P16257); test: Tissue (liver) concentration of radioactivity at 30 min post-injection into Albino male CD rats after pretreatment with cold PK 11195.; type: functional, tissue-based; how it was run: as §4
Rattus norvegicus [28] = organism: Rattus norvegicus; test: Tissue (cerebellum) distribution in Albino male CD rats after 30 minutes expressed as percent of injected dose per gram of organ.; type: ADME, organism-based; conditions: in vivo, 0.5 h; how it was run: as §1
Rattus norvegicus [29] = organism: Rattus norvegicus; test: Tissue (cortex) concentration of radioactivity at 30 min post-injection into Albino male CD rats with vehicle.; type: ADME, organism-based; conditions: in vivo, 0.5 h; how it was run: as §4
Rattus norvegicus [30] = organism: Rattus norvegicus; test: Tissue (pituitary) distribution in Albino male CD rats after 5 minutes expressed as percent of injected dose per gram of organ.; type: ADME, organism-based, Pituitary gland; conditions: in vivo; how it was run: as §2
Rattus norvegicus [31] = organism: Rattus norvegicus; test: Tissue (blood) distribution in Albino male CD rats after 5 minutes expressed as percent of injected dose per gram of organ.; type: ADME, organism-based; conditions: in vivo; how it was run: as §1
Rattus norvegicus [32] = organism: Rattus norvegicus; test: Tissue (liver) distribution in Albino male CD rats after 5 minutes expressed as percent of injected dose per gram of organ.; type: ADME, organism-based; conditions: in vivo; how it was run: as §2
Rattus norvegicus [33] = organism: Rattus norvegicus; test: Tissue (kidney) distribution in Albino male CD rats after 90 minutes expressed as percent of injected dose per gram of organ.; type: ADME, organism-based; conditions: in vivo, 1.5 h; how it was run: as §1
Rattus norvegicus [34] = organism: Rattus norvegicus; test: Tissue (spleen) distribution in Albino male CD rats after 90 minutes expressed as percent of injected dose per gram of organ.; type: ADME, organism-based; conditions: in vivo, 1.5 h
Rattus norvegicus [35] = organism: Rattus norvegicus; test: Tissue (kidney) concentration of radioactivity at 30 min post-injection into Albino male CD rats with vehicle.; type: ADME, organism-based; conditions: in vivo, 0.5 h; how it was run: as §4
[36] = target: Translocator protein (Rattus norvegicus) (UniProt P16257); test: Tissue (heart) concentration of radioactivity at 30 min post-injection into Albino male CD rats after pretreatment with cold PK 11195.; type: functional; how it was run: as §4
Rattus norvegicus [37] = organism: Rattus norvegicus; test: Tissue (liver) distribution in Albino male CD rats after 60 minutes expressed as percent of injected dose per gram of organ.; type: ADME, organism-based; conditions: in vivo, 1 h; how it was run: as §2
Rattus norvegicus [38] = organism: Rattus norvegicus; test: Tissue (intestine) distribution in Albino male CD rats after 60 minutes expressed as percent of injected dose per gram of organ.; type: ADME, organism-based; conditions: in vivo, 1 h; how it was run: as §1
Rattus norvegicus [39] = organism: Rattus norvegicus; test: Tissue (muscle) distribution in Albino male CD rats after 5 minutes expressed as percent of injected dose per gram of organ.; type: ADME, organism-based; conditions: in vivo; how it was run: as §2
Rattus norvegicus [40] = organism: Rattus norvegicus; test: Tissue (cerebellum) distribution in Albino male CD rats after 5 minutes expressed as percent of injected dose per gram of organ.; type: ADME, organism-based; conditions: in vivo; how it was run: as §1

Sequence of Translocator protein (Rattus norvegicus) (P16257 whole entry, looked up): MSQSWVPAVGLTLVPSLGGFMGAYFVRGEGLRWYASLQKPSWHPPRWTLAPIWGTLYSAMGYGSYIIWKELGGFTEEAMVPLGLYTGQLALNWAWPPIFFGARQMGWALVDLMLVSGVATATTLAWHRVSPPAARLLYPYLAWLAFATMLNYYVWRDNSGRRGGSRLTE

Compound: CCC(C)N(C)C(=O)c1nc2ccccc2c(-c2ccccc2)c1C (stereo not given)
- I.D./g (Rattus norvegicus [1]): 0.07%
- I.D./g (Rattus norvegicus [2]): 0.24%
- I.D./g (Rattus norvegicus [3]): 2.01%
- I.D./g [4]: > 0.07%
- I.D./g (Rattus norvegicus [5]): 0.2%
- I.D./g (Rattus norvegicus [6]): 0.07%
- I.D./g [7]: > 0.04%
- I.D./g (Rattus norvegicus [8]): 0.59%
- I.D./g (Rattus norvegicus [9]): 0.91%
- I.D./g (Rattus norvegicus [10]): 2.54%
- I.D./g [11]: > 0.94%
- I.D./g (Rattus norvegicus [12]): 1.25%
- I.D./g (Rattus norvegicus [13]): 0.09%
- I.D./g (Rattus norvegicus [14]): 0.05%
- I.D./g (Rattus norvegicus [15]): 0.2%
- I.D./g (Rattus norvegicus [16]): 2.27%
- I.D./g (Rattus norvegicus [17]): 0.16%
- I.D./g (Rattus norvegicus [18]): 1.25%
- I.D./g (Rattus norvegicus [19]): 0.08%
- I.D./g [20]: < 0.16%
- I.D./g (Rattus norvegicus [21]): 3.09%
- I.D./g [22]: < 0.07%
- I.D./g (Rattus norvegicus [23]): 0.8%
- I.D./g (Rattus norvegicus [24]): 2.34%
- I.D./g (Rattus norvegicus [25]): 0.6%
- I.D./g (Rattus norvegicus [26]): 0.03%
- I.D./g [27]: < 0.56%
- I.D./g (Rattus norvegicus [28]): 0.09%
- I.D./g (Rattus norvegicus [29]): 0.05%
- I.D./g (Rattus norvegicus [30]): 0.22%
- I.D./g (Rattus norvegicus [31]): 0.13%
- I.D./g (Rattus norvegicus [32]): 0.64%
- I.D./g (Rattus norvegicus [33]): 0.73%
- I.D./g (Rattus norvegicus [34]): 1.06%
- I.D./g (Rattus norvegicus [35]): 0.45%
- I.D./g [36]: < 0.13%
- I.D./g (Rattus norvegicus [37]): 0.32%
- I.D./g (Rattus norvegicus [38]): 0.4%
- I.D./g (Rattus norvegicus [39]): 0.11%
- I.D./g (Rattus norvegicus [40]): 0.13%
